Results taken from ChEMBL document CHEMBL4152256, “Structure-activity relationship of new antimalarial 1-aryl-3-susbtituted propanol derivatives: Synthesis, preliminary toxicity profiling, parasite life cycle stage studies, target exploration, and targeted delivery” (Eur J Med Chem, 2018).

Columns and labels:
[1] = Genotoxicity in Salmonella typhimurium TA1535 harboring pSK1002 assessed as survival at 0.008 mg/ml in absence of Sprague-Dawley rat liver S9 fraction after by SOS/umu assay relative to control; format: toxicity, organism-based; conditions: salmonella enterica subsp. enterica serovar typhimurium, read-out: Survival
[2] = Genotoxicity in Salmonella typhimurium TA1535 harboring pSK1002 assessed as umu gene induction at 0.016 mg/ml in absence of Sprague-Dawley rat liver S9 fraction after by SOS/umu assay relative to control; format: toxicity, organism-based; conditions: salmonella enterica subsp. enterica serovar typhimurium, read-out: FC
[3] = Genotoxicity in Salmonella typhimurium TA1535 harboring pSK1002 assessed as survival at 0.016 mg/ml in presence of Sprague-Dawley rat liver S9 fraction after by SOS/umu assay relative to control; format: toxicity, organism-based; conditions: salmonella enterica subsp. enterica serovar typhimurium, read-out: Survival
[4] = Genotoxicity in Salmonella typhimurium TA1535 harboring pSK1002 assessed as survival at 0.002 mg/ml in absence of Sprague-Dawley rat liver S9 fraction after by SOS/umu assay relative to control; format: toxicity, organism-based; conditions: salmonella enterica subsp. enterica serovar typhimurium, read-out: Survival
Plasmodium falciparum [5] = assay: Antiplasmodial activity against multidrug-resistant Plasmodium falciparum FCR-3 by [3H]-hypoxanthine incorporation assay; format: functional, organism-based, FCR-3/Gambia; conditions: Plasmodium falciparum, FCR-3/Gambia
Method in brief: (§1)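 Blood-stage P. falciparum 3D7 and FCR-3 were tested by a modified [3H]-hypoxanthine incorporation assay. Chloroquine was the reference in all runs.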

[6] = Genotoxicity in Salmonella typhimurium TA1535 harboring pSK1002 assessed as survival at 0.063 mg/ml in absence of Sprague-Dawley rat liver S9 fraction after by SOS/umu assay relative to control; format: toxicity, organism-based; conditions: salmonella enterica subsp. enterica serovar typhimurium, read-out: Survival
[7] = Genotoxicity in Salmonella typhimurium TA1535 harboring pSK1002 assessed as survival at 0.002 mg/ml in presence of Sprague-Dawley rat liver S9 fraction after by SOS/umu assay relative to control; format: toxicity, organism-based; conditions: salmonella enterica subsp. enterica serovar typhimurium, read-out: Survival
[8] = Genotoxicity in Salmonella typhimurium TA1535 harboring pSK1002 assessed as survival at 0.031 mg/ml in absence of Sprague-Dawley rat liver S9 fraction after by SOS/umu assay relative to control; format: toxicity, organism-based; conditions: salmonella enterica subsp. enterica serovar typhimurium, read-out: Survival
[9] = Genotoxicity in Salmonella typhimurium TA1535 harboring pSK1002 assessed as survival at 0.125 mg/ml in absence of Sprague-Dawley rat liver S9 fraction after by SOS/umu assay relative to control; format: toxicity, organism-based; conditions: salmonella enterica subsp. enterica serovar typhimurium, read-out: Survival
[10] = Genotoxicity in Salmonella typhimurium TA1535 harboring pSK1002 assessed as umu gene induction at 0.125 mg/ml in absence of Sprague-Dawley rat liver S9 fraction after by SOS/umu assay relative to control; format: toxicity, organism-based; conditions: salmonella enterica subsp. enterica serovar typhimurium, read-out: FC
[11] = Genotoxicity in Salmonella typhimurium TA1535 harboring pSK1002 assessed as umu gene induction at 0.001 mg/ml in absence of Sprague-Dawley rat liver S9 fraction after by SOS/umu assay relative to control; format: toxicity, organism-based; conditions: salmonella enterica subsp. enterica serovar typhimurium, read-out: FC
[12] = Genotoxicity in Salmonella typhimurium TA1535 harboring pSK1002 assessed as umu gene induction at 0.002 mg/ml in absence of Sprague-Dawley rat liver S9 fraction after by SOS/umu assay relative to control; format: toxicity, organism-based; conditions: salmonella enterica subsp. enterica serovar typhimurium, read-out: FC
[13] = Genotoxicity in Salmonella typhimurium TA1535 harboring pSK1002 assessed as survival at 0.001 mg/ml in presence of Sprague-Dawley rat liver S9 fraction after by SOS/umu assay relative to control; format: toxicity, organism-based; conditions: salmonella enterica subsp. enterica serovar typhimurium, read-out: Survival
[14] = Genotoxicity in Salmonella typhimurium TA1535 harboring pSK1002 assessed as survival at 0.004 mg/ml in absence of Sprague-Dawley rat liver S9 fraction after by SOS/umu assay relative to control; format: toxicity, organism-based; conditions: salmonella enterica subsp. enterica serovar typhimurium, read-out: Survival
[15] = Genotoxicity in Salmonella typhimurium TA1535 harboring pSK1002 assessed as umu gene induction at 0.008 mg/ml in presence of Sprague-Dawley rat liver S9 fraction after by SOS/umu assay relative to control; format: toxicity, organism-based; conditions: salmonella enterica subsp. enterica serovar typhimurium, read-out: FC
[16] = Genotoxicity in Salmonella typhimurium TA1535 harboring pSK1002 assessed as umu gene induction at 0.002 mg/ml in presence of Sprague-Dawley rat liver S9 fraction after by SOS/umu assay relative to control; format: toxicity, organism-based; conditions: salmonella enterica subsp. enterica serovar typhimurium, read-out: FC
[17] = Genotoxicity in Salmonella typhimurium TA1535 harboring pSK1002 assessed as survival at 0.125 mg/ml in presence of Sprague-Dawley rat liver S9 fraction after by SOS/umu assay relative to control; format: toxicity, organism-based; conditions: salmonella enterica subsp. enterica serovar typhimurium, read-out: Survival
[18] = Genotoxicity in Salmonella typhimurium TA1535 harboring pSK1002 assessed as survival at 0.008 mg/ml in presence of Sprague-Dawley rat liver S9 fraction after by SOS/umu assay relative to control; format: toxicity, organism-based; conditions: salmonella enterica subsp. enterica serovar typhimurium, read-out: Survival
[19] = Selectivity index, ratio of CC50 for human HepG2A16 cells by MTT assay to IC50 for multidrug-resistant Plasmodium falciparum FCR-3; format: toxicity; conditions: HepG2A16 cells, read-out: Ratio CC50/IC50
Method in brief: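 HepG2-A16 human hepatoma cells were tested by MTT viability assay to give CC50. Blood-stage activity was measured against the multidrug-resistant P. falciparum FCR-3 strain by [3H]-hypoxanthine incorporation to give IC50. SI = CC50 HepG2 / FCR-3 IC50.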

[20] = Genotoxicity in Salmonella typhimurium TA1535 harboring pSK1002 assessed as umu gene induction at 0.004 mg/ml in absence of Sprague-Dawley rat liver S9 fraction after by SOS/umu assay relative to control; format: toxicity, organism-based; conditions: salmonella enterica subsp. enterica serovar typhimurium, read-out: FC
[21] = Genotoxicity in Salmonella typhimurium TA1535 harboring pSK1002 assessed as survival at 0.001 mg/ml in absence of Sprague-Dawley rat liver S9 fraction after by SOS/umu assay relative to control; format: toxicity, organism-based; conditions: salmonella enterica subsp. enterica serovar typhimurium, read-out: Survival
[22] = Genotoxicity in Salmonella typhimurium TA1535 harboring pSK1002 assessed as umu gene induction at 0.063 mg/ml in absence of Sprague-Dawley rat liver S9 fraction after by SOS/umu assay relative to control; format: toxicity, organism-based; conditions: salmonella enterica subsp. enterica serovar typhimurium, read-out: FC
[23] = Genotoxicity in Salmonella typhimurium TA1535 harboring pSK1002 assessed as survival at 0.063 mg/ml in presence of Sprague-Dawley rat liver S9 fraction after by SOS/umu assay relative to control; format: toxicity, organism-based; conditions: salmonella enterica subsp. enterica serovar typhimurium, read-out: Survival
[24] = Genotoxicity in Salmonella typhimurium TA1535 harboring pSK1002 assessed as survival at 0.016 mg/ml in absence of Sprague-Dawley rat liver S9 fraction after by SOS/umu assay relative to control; format: toxicity, organism-based; conditions: salmonella enterica subsp. enterica serovar typhimurium, read-out: Survival
[25] = Genotoxicity in Salmonella typhimurium TA1535 harboring pSK1002 assessed as umu gene induction at 0.063 mg/ml in presence of Sprague-Dawley rat liver S9 fraction after by SOS/umu assay relative to control; format: toxicity, organism-based; conditions: salmonella enterica subsp. enterica serovar typhimurium, read-out: FC
[26] = Genotoxicity in Salmonella typhimurium TA1535 harboring pSK1002 assessed as umu gene induction at 0.031 mg/ml in absence of Sprague-Dawley rat liver S9 fraction after by SOS/umu assay relative to control; format: toxicity, organism-based; conditions: salmonella enterica subsp. enterica serovar typhimurium, read-out: FC
[27] = Genotoxicity in Salmonella typhimurium TA1535 harboring pSK1002 assessed as umu gene induction at 0.125 mg/ml in presence of Sprague-Dawley rat liver S9 fraction after by SOS/umu assay relative to control; format: toxicity, organism-based; conditions: salmonella enterica subsp. enterica serovar typhimurium, read-out: FC
[28] = Genotoxicity in Salmonella typhimurium TA1535 harboring pSK1002 assessed as umu gene induction at 0.031 mg/ml in presence of Sprague-Dawley rat liver S9 fraction after by SOS/umu assay relative to control; format: toxicity, organism-based; conditions: salmonella enterica subsp. enterica serovar typhimurium, read-out: FC
[29] = Genotoxicity in Salmonella typhimurium TA1535 harboring pSK1002 assessed as survival at 0.031 mg/ml in presence of Sprague-Dawley rat liver S9 fraction after by SOS/umu assay relative to control; format: toxicity, organism-based; conditions: salmonella enterica subsp. enterica serovar typhimurium, read-out: Survival
[30] = Genotoxicity in Salmonella typhimurium TA1535 harboring pSK1002 assessed as survival at 0.004 mg/ml in presence of Sprague-Dawley rat liver S9 fraction after by SOS/umu assay relative to control; format: toxicity, organism-based; conditions: salmonella enterica subsp. enterica serovar typhimurium, read-out: Survival
Plasmodium falciparum [31] = assay: Antiplasmodial activity against chloroquine-sensitive Plasmodium falciparum 3D7 by [3H]-hypoxanthine incorporation assay; format: functional, organism-based; conditions: Plasmodium falciparum, 3D7; method in brief: as §1
[32] = Genotoxicity in Salmonella typhimurium TA1535 harboring pSK1002 assessed as umu gene induction at 0.001 mg/ml in presence of Sprague-Dawley rat liver S9 fraction after by SOS/umu assay relative to control; format: toxicity, organism-based; conditions: salmonella enterica subsp. enterica serovar typhimurium, read-out: FC
[33] = Genotoxicity in Salmonella typhimurium TA1535 harboring pSK1002 assessed as umu gene induction at 0.008 mg/ml in absence of Sprague-Dawley rat liver S9 fraction after by SOS/umu assay relative to control; format: toxicity, organism-based; conditions: salmonella enterica subsp. enterica serovar typhimurium, read-out: FC
[34] = Genotoxicity in Salmonella typhimurium TA1535 harboring pSK1002 assessed as umu gene induction at 0.004 mg/ml in presence of Sprague-Dawley rat liver S9 fraction after by SOS/umu assay relative to control; format: toxicity, organism-based; conditions: salmonella enterica subsp. enterica serovar typhimurium, read-out: FC
[35] = Genotoxicity in Salmonella typhimurium TA1535 harboring pSK1002 assessed as umu gene induction at 0.016 mg/ml in presence of Sprague-Dawley rat liver S9 fraction after by SOS/umu assay relative to control; format: toxicity, organism-based; conditions: salmonella enterica subsp. enterica serovar typhimurium, read-out: FC
[36] = Cytotoxicity against human HepG2A16 cells by MTT assay; format: cell-based; conditions: HepG2A16 cells
Method in brief: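 MTT viability assay on HepG2-A16 cells, giving CC50 values.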

[37] = Solubility of the compound in DSPC:cholesterol:DSPE-PEG2000-Mal:DOPE-Rho lipid mixture at 250 uM; format: physicochemical
Method in brief: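 Compound added at 250 µM drug to the initial liposome lipid mixture (10 mM total lipid); precipitation and UV-visible absorbance above 300 nm assessed after encapsulation, removal of unencapsulated material and extraction with 1% w/v SDS in RPMI-A.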

`O=[N+]([O-])c1ccccc1N1CCN(CCC(O)c2ccc(F)c3ccccc23)CC1` (stereo unspecified) showed a viability at 0.008 mg/ml [1] of 87.9%, a fold induction at 0.016 mg/ml [2] of 2 and a viability at 0.016 mg/ml [3] of 64.5%. For the same compound, the viability at 0.002 mg/ml [4] was 111%, the IC50 (Plasmodium falciparum [5]) was 2620 nM and the viability at 0.063 mg/ml [6] was 118%. It also gave a viability at 0.002 mg/ml [7] of 84.3%, a viability at 0.031 mg/ml [8] of 66.8% and a viability at 0.125 mg/ml [9] of 174%. The fold induction at 0.125 mg/ml [10] was 0.5, the fold induction at 0.001 mg/ml [11] was 1.1 and the fold induction at 0.002 mg/ml [12] was 0.9. For the same compound, the viability at 0.001 mg/ml [13] was 77.8%, the viability at 0.004 mg/ml [14] was 106% and the fold induction at 0.008 mg/ml [15] was 1. It also gave a fold induction at 0.002 mg/ml [16] of 0.7, a viability at 0.125 mg/ml [17] of 76.2% and a viability at 0.008 mg/ml [18] of 89.5%. It also gave a selectivity ratio [19] of 8, a fold induction at 0.004 mg/ml [20] of 0.9 and a viability at 0.001 mg/ml [21] of 100%. For the same compound, the fold induction at 0.063 mg/ml [22] was 0.8, the viability at 0.063 mg/ml [23] was 63.8% and the viability at 0.016 mg/ml [24] was 50.6%. For the same compound, the fold induction at 0.063 mg/ml [25] was 1.4, the fold induction at 0.031 mg/ml [26] was 1.5 and the fold induction at 0.125 mg/ml [27] was 1.3. It also gave a fold induction at 0.031 mg/ml [28] of 1.9, a viability at 0.031 mg/ml [29] of 63.2% and a viability at 0.004 mg/ml [30] of 92.2%. It also gave an IC50 (Plasmodium falciparum [31]) of 920 nM, a fold induction at 0.001 mg/ml [32] of 1.4 and a fold induction at 0.008 mg/ml [33] of 1.7. It also gave a fold induction at 0.004 mg/ml [34] of 1.2, a fold induction at 0.016 mg/ml [35] of 1.9 and a CC50 [36] of 19900 nM.
In the case of `OC(CCN1CCN(C(c2ccccc2)c2ccccc2)CC1)c1ccc2c(c1)OCO2` (stereo unspecified), the IC50 (Plasmodium falciparum [5]) is reported as 1440 nM, the selectivity ratio [19] is reported as 25 and the solubility [37] is reported as “Insoluble”. For the same compound, the IC50 (Plasmodium falciparum [31]) was 1660 nM and the CC50 [36] was 36100 nM.
